Measured values: ChEMBL document CHEMBL4689842, “EUbOPEN Chemogenomics Library wave 1” (2021)

Tested on: HEK-293T
Experiment: Multiplex assay against HEK293T;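 on Population Tubulin-Different-Phenotype (%): share of the cells with healthy nuclei that show this phenotype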
Type: toxicity, cell-based
Settings: human
How it was run: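 Hoechst33342, BioTracker Green Microtubule Cytoskeleton Dye, MitoTracker Red and Annexin V Alexa Fluor 680 were added to live cells at seeding, and imaging on a CQ1 microscope at 37°C and 5% CO2 followed compound addition. Gating by CellPathfinder machine learning separated cells into Hoechst high-intensity objects or normal cells, then normal cells into healthy, pyknosed or fragmented nuclei, then pyknosed cells into mitotic or apoptotic. Per cents of healthy-nucleus cells are reported for the tubulin, mitochondrial-mass and membrane-permeability phenotypes.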

[1] = 12 h, 1 µM, compound concentration 1 uM, replicate 1
[2] = 12 h, 1 µM, compound concentration 1 uM, replicate 2
[3] = 12 h, 10 µM, compound concentration 10 uM, replicate 1
[4] = 12 h, 10 µM, compound concentration 10 uM, replicate 2
[5] = 24 h, 1 µM, compound concentration 1 uM, replicate 1
[6] = 24 h, 1 µM, compound concentration 1 uM, replicate 2
[7] = 24 h, 10 µM, compound concentration 10 uM, replicate 1
[8] = 24 h, 10 µM, compound concentration 10 uM, replicate 2
[9] = 48 h, 1 µM, compound concentration 1 uM, replicate 1
[10] = 48 h, 1 µM, compound concentration 1 uM, replicate 2
[11] = 48 h, 10 µM, compound concentration 10 uM, replicate 1
[12] = 48 h, 10 µM, compound concentration 10 uM, replicate 2

## COc1cc2ncn(-c3cc(OCc4ccccc4C(F)(F)F)c(C(N)=O)s3)c2cc1OC [GW843682X]
[1]
  Population Apoptotic (%): 62%
  Population Fragmented Nuclei (%): 14%
  Population Healthy Nuclei (%): 44%
  Population Hoechst High Intensity Objects (%): 13%
  Population Membrane Permeable-Phenotype (%): 5%
  Population Mitochondria Different-Phenotype (%): 84%
  Population Mitotic Cells (%): 37%
  Population Normal (%): 86%
  Population Pyknosed Nuclei (%): 40%
  Population Tubulin-Different-Phenotype (%): 64%
  Total Cell Count: 252
[2]
  Population Apoptotic (%): 25%
  Population Fragmented Nuclei (%): 4%
  Population Healthy Nuclei (%): 38%
  Population Hoechst High Intensity Objects (%): 2%
  Population Membrane Permeable-Phenotype (%): 11%
  Population Mitochondria Different-Phenotype (%): 34%
  Population Mitotic Cells (%): 74%
  Population Normal (%): 97%
  Population Pyknosed Nuclei (%): 56%
  Population Tubulin-Different-Phenotype (%): 47%
  Total Cell Count: 208
[3]
  Population Apoptotic (%): 57%
  Population Fragmented Nuclei (%): 12%
  Population Healthy Nuclei (%): 54%
  Population Hoechst High Intensity Objects (%): 14%
  Population Membrane Permeable-Phenotype (%): 9%
  Population Mitochondria Different-Phenotype (%): 97%
  Population Mitotic Cells (%): 42%
  Population Normal (%): 85%
  Population Pyknosed Nuclei (%): 33%
  Population Tubulin-Different-Phenotype (%): 97%
  Total Cell Count: 272
[4]
  Population Apoptotic (%): 31%
  Population Fragmented Nuclei (%): 11%
  Population Healthy Nuclei (%): 50%
  Population Hoechst High Intensity Objects (%): 4%
  Population Membrane Permeable-Phenotype (%): 11%
  Population Mitochondria Different-Phenotype (%): 88%
  Population Mitotic Cells (%): 68%
  Population Normal (%): 96%
  Population Pyknosed Nuclei (%): 38%
  Population Tubulin-Different-Phenotype (%): 99%
  Total Cell Count: 250
[5]
  Population Apoptotic (%): 56%
  Population Fragmented Nuclei (%): 11%
  Population Healthy Nuclei (%): 39%
  Population Hoechst High Intensity Objects (%): 19%
  Population Membrane Permeable-Phenotype (%): 7%
  Population Mitochondria Different-Phenotype (%): 81%
  Population Mitotic Cells (%): 43%
  Population Normal (%): 80%
  Population Pyknosed Nuclei (%): 49%
  Population Tubulin-Different-Phenotype (%): 73%
  Total Cell Count: 252
[6]
  Population Apoptotic (%): 24%
  Population Fragmented Nuclei (%): 5%
  Population Healthy Nuclei (%): 41%
  Population Hoechst High Intensity Objects (%): 4%
  Population Membrane Permeable-Phenotype (%): 3%
  Population Mitochondria Different-Phenotype (%): 43%
  Population Mitotic Cells (%): 75%
  Population Normal (%): 95%
  Population Pyknosed Nuclei (%): 53%
  Population Tubulin-Different-Phenotype (%): 65%
  Total Cell Count: 205
[7]
  Population Apoptotic (%): 71%
  Population Fragmented Nuclei (%): 11%
  Population Healthy Nuclei (%): 57%
  Population Hoechst High Intensity Objects (%): 15%
  Population Membrane Permeable-Phenotype (%): 6%
  Population Mitochondria Different-Phenotype (%): 96%
  Population Mitotic Cells (%): 28%
  Population Normal (%): 84%
  Population Pyknosed Nuclei (%): 31%
  Population Tubulin-Different-Phenotype (%): 90%
  Total Cell Count: 270
[8]
  Population Apoptotic (%): 57%
  Population Fragmented Nuclei (%): 14%
  Population Healthy Nuclei (%): 53%
  Population Hoechst High Intensity Objects (%): 3%
  Population Membrane Permeable-Phenotype (%): 3%
  Population Mitochondria Different-Phenotype (%): 95%
  Population Mitotic Cells (%): 42%
  Population Normal (%): 96%
  Population Pyknosed Nuclei (%): 32%
  Population Tubulin-Different-Phenotype (%): 96%
  Total Cell Count: 264
[9]
  Population Apoptotic (%): 53%
  Population Fragmented Nuclei (%): 17%
  Population Healthy Nuclei (%): 31%
  Population Hoechst High Intensity Objects (%): 17%
  Population Membrane Permeable-Phenotype (%): 3%
  Population Mitochondria Different-Phenotype (%): 84%
  Population Mitotic Cells (%): 46%
  Population Normal (%): 82%
  Population Pyknosed Nuclei (%): 50%
  Population Tubulin-Different-Phenotype (%): 72%
  Total Cell Count: 248
[10]
  Population Apoptotic (%): 55%
  Population Fragmented Nuclei (%): 7%
  Population Healthy Nuclei (%): 63%
  Population Hoechst High Intensity Objects (%): 2%
  Population Membrane Permeable-Phenotype (%): 13%
  Population Mitochondria Different-Phenotype (%): 36%
  Population Mitotic Cells (%): 44%
  Population Normal (%): 97%
  Population Pyknosed Nuclei (%): 29%
  Population Tubulin-Different-Phenotype (%): 67%
  Total Cell Count: 220
[11]
  Population Apoptotic (%): 72%
  Population Fragmented Nuclei (%): 18%
  Population Healthy Nuclei (%): 46%
  Population Hoechst High Intensity Objects (%): 12%
  Population Membrane Permeable-Phenotype (%): 3%
  Population Mitochondria Different-Phenotype (%): 96%
  Population Mitotic Cells (%): 27%
  Population Normal (%): 87%
  Population Pyknosed Nuclei (%): 34%
  Population Tubulin-Different-Phenotype (%): 85%
  Total Cell Count: 260
[12]
  Population Apoptotic (%): 59%
  Population Fragmented Nuclei (%): 7%
  Population Healthy Nuclei (%): 42%
  Population Hoechst High Intensity Objects (%): 4%
  Population Membrane Permeable-Phenotype (%): 7%
  Population Mitochondria Different-Phenotype (%): 92%
  Population Mitotic Cells (%): 40%
  Population Normal (%): 95%
  Population Pyknosed Nuclei (%): 50%
  Population Tubulin-Different-Phenotype (%): 92%
  Total Cell Count: 247
